Assay results from ChEMBL document CHEMBL4017507 (J Med Chem, 2017).

Experiments:
[1] = Cytotoxicity against human HEL cells assessed as alteration to cell morphology by microscopic analysis; type: cell-based
Method in brief: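 Minimal cytotoxic concentration is the compound concentration giving a microscopically visible alteration of HEL cell morphology, scored in the antiviral assay cultures.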

[2] = tested on: Human alphaherpesvirus 1; experiment: Antiviral activity against ACV-resistant thymidine kinase deficient Herpes simplex virus 1 KOS infected in human HEL cells assessed as inhibition of virus-induced cytopathic effect; type: functional, cell-based; conditions: Human alphaherpesvirus 1, KOS
Method in brief: (§1)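 Confluent HEL fibroblast monolayers were inoculated in 96-well plates with 100 CCID50 of virus in the presence of serially varied compound concentrations. Cytopathicity was scored once untreated infected controls reached full CPE.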

[3] = tested on: Human alphaherpesvirus 1; experiment: Antiviral activity against Herpes simplex virus 1 KOS infected in human HEL cells assessed as inhibition of virus-induced cytopathic effect; type: functional, cell-based; conditions: Human alphaherpesvirus 1, KOS; method in brief: as §1
[4] = tested on: CCRF-CEM; experiment: (§2) Cytostatic activity human CEM cells assessed as reduction in cell viability after 72 hrs by cell counting method; type: cell-based; conditions: ccrf-cem, 72 h
Method in brief: (§3)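 (5–7.5) × 10^? CEM cells per well were grown with compound for 72 h at 37 °C under humidified CO2. Cells were counted in a Coulter counter.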

[5] = tested on: Human betaherpesvirus 5; experiment: Antiviral activity against human cytomegalovirus Davis infected in human HEL cells assessed as inhibition of virus-induced cytopathic effect; type: functional, cell-based; conditions: Human betaherpesvirus 5, Davis; method in brief: as §1
[6] = tested on: Human alphaherpesvirus 3; experiment: Antiviral activity against thymidine kinase deficient Varicella-Zoster virus 07-1 infected in human HEL cells assessed as inhibition of virus-induced cytopathic effect; type: functional, cell-based; conditions: Human alphaherpesvirus 3, 07-1, HEL
Method in brief: (§4)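 Confluent HEL fibroblast cultures were inoculated with 20 PFU of VZV in the presence of varying compound concentrations. Plaque formation was recorded once untreated infected controls reached completion.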

[7] = tested on: Human betaherpesvirus 5; experiment: Antiviral activity against human cytomegalovirus AD-169 infected in human HEL cells assessed as inhibition of virus-induced cytopathic effect; type: functional, cell-based; conditions: Human betaherpesvirus 5, AD-169, HEL; method in brief: as §1
[8] = tested on: Human alphaherpesvirus 2; experiment: Antiviral activity against Herpes simplex virus 2 G infected in human HEL cells assessed as inhibition of virus-induced cytopathic effect; type: functional, cell-based; conditions: Human alphaherpesvirus 2, strain G; method in brief: as §1
[9] = tested on: HEL; experiment: Cytotoxicity against human HEL cells assessed as cell growth inhibition by cell counting method; type: cell-based
[10] = tested on: Human alphaherpesvirus 3; experiment: Antiviral activity against Varicella-Zoster virus OKA infected in human HEL cells assessed as inhibition of virus-induced cytopathic effect; type: functional, cell-based; conditions: Human alphaherpesvirus 3, strain Oka vaccine; method in brief: as §4
[11] = tested on: MT4; experiment: Cytotoxicity against human MT4 cells assessed as reduction in cell viability by cell counting method; type: cell-based
Method in brief: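 MT-4 cultures, untreated or treated, were assessed with an automated cell counter using propidium iodide staining to enumerate total and dead cells.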

[12] = tested on: Human immunodeficiency virus 1; experiment: Antiviral activity against HIV1 X4LAI.04 infected in human MT4 cells assessed as decrease in viral replication by p24gag-based luminex assay; type: functional, cell-based; conditions: Human immunodeficiency virus 1, X4LAI.04, MT4
Method in brief: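 10^6 MT-4 cells were infected with HIV-1 X4LAI.04 (7 ng p24) for 2 h at 37 °C, then washed with PBS and resuspended. Compounds were added and cultures were kept 3 days at 37 °C. Supernatant p24 was measured by bead-based Luminex. Inhibition was calculated as (1 − p24 treated/p24 untreated) × 100, and EC50 was derived from it.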

[13] = Drug metabolism assessed as carboxypeptidase Y (unknown origin)-mediated metabolite 81 formation measured after 24 hrs by [31P]-NMR spectroscopic analysis; type: ADME; conditions: human
[14] = Drug metabolism assessed as carboxypeptidase Y (unknown origin)-mediated metabolite 81 peak measured with in 1 hr by [31P]-NMR spectroscopic analysis; type: ADME; conditions: human
[15] = Selectivity index, ratio of IC50 for human MT4 cells to EC50 for HIV1 X4LAI.04; type: toxicity; conditions: read-out: Ratio IC50/EC50
[16] = tested on: Human immunodeficiency virus 1; experiment: Antiviral activity against HIV1 X4LAI.04 infected in human tonsillar tissues assessed as inhibition of virus-induced cytopathic effect by p24gag-based luminex assay; type: functional; conditions: Human immunodeficiency virus 1, X4LAI.04
Method in brief: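 Tonsillectomy tissue blocks of 2–3 mm³ were cultured on collagen sponge gels at the air–liquid interface, 27 blocks per donor per condition. Blocks were pretreated with compound overnight, infected with HIV-1 X4LAI.04 and cultured 12 days, with drug replenished at each medium change every 3 days. Medium p24 was measured by Luminex. Inhibition was calculated against untreated tissue, and EC50 was derived from it.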

[17] = as §2; type: cell-based, CCRF-CEM; conditions: CEM cells (CCRF-CEM); method in brief: as §3

SMILES: COc1nc(N)nc2c1ncn2CCC(CO)COP(=O)(N[C@@H](C)C(=O)OCc1ccccc1)Oc1cccc2ccccc12 (some centres not stated)
- MCC [1]: 50 to 100 µM
- EC50 [2]: 20 µM
- EC50 [3]: 38 µM
- CC50 [4]: 27 µM
- EC50 [5]: 50 µM
- EC50 [6]: 23 µM
- EC50 [7]: > 50 µM
- EC50 [8]: 20 µM
- CC50 [9]: 49 µM
- EC50 [10]: 17 µM
- IC50 [11]: 12 µM
- EC50 [12]: 23 µM

SMILES: COc1nc(N)nc2c1ncn2CCC(COP(=O)(N[C@@H](C)C(=O)OCC(C)(C)C)Oc1cccc2ccccc12)COP(=O)(N[C@@H](C)C(=O)OCC(C)(C)C)Oc1cccc2ccccc12 (some centres not stated)
- MCC [1]: 20 to 100 µM
- EC50 [2]: > 100 µM
- EC50 [3]: > 100 µM
- CC50 [4]: 4.6 µM
- EC50 [5]: 20 µM
- EC50 [6]: 7.7 µM
- EC50 [7]: 15 µM
- EC50 [8]: > 100 µM
- CC50 [9]: 2.5 µM
- EC50 [10]: 4.3 µM
- IC50 [11]: 5 µM
- EC50 [12]: 8.2 µM

SMILES: COc1nc(N)nc2c1ncn2CCC(CO)COP(=O)(N[C@@H](C)C(=O)OCC(C)(C)C)Oc1cccc2ccccc12 (some centres not stated)
- MCC [1]: 50 to 100 µM
- EC50 [2]: 15 µM
- EC50 [3]: 9 µM
- CC50 [4]: 17 µM
- EC50 [5]: 40 µM
- EC50 [6]: 6.2 µM
- EC50 [7]: 50 µM
- EC50 [8]: 9 µM
- CC50 [9]: 7.6 µM
- EC50 [10]: 2 µM
- IC50 [11]: 35 µM
- EC50 [12]: 41 µM

SMILES: CCC(C)(C)COC(=O)[C@H](C)NP(=O)(OCC(CCn1cnc2c(OC)nc(N)nc21)COP(=O)(N[C@@H](C)C(=O)OCC(C)(C)CC)Oc1cccc2ccccc12)Oc1cccc2ccccc12 (some centres not stated)
- MCC [1]: 50 to 100 µM
- EC50 [2]: > 100 µM
- EC50 [3]: > 100 µM
- CC50 [4]: 7.2 µM
- EC50 [5]: > 20 µM
- EC50 [6]: 9.5 µM
- EC50 [7]: > 20 µM
- EC50 [8]: > 100 µM
- CC50 [9]: 5 µM
- EC50 [10]: 6.4 µM
- IC50 [11]: 9 µM
- EC50 [12]: 5.6 µM

SMILES: CC(C)OC(=O)[C@H](C)NP(=O)(OCC(CO)OCn1cnc2c(=O)[nH]c(N)nc21)Oc1cccc2ccccc12 (some centres not stated)
- MCC [1]: > 100 µM
- EC50 [2]: ≥ 75 µM
- EC50 [3]: 2 µM
- Drug metabolism [13]: Metabolite_Notdetected
- CC50 [4]: 35 µM
- Drug metabolism [14]: Metabolite_Detected
- EC50 [5]: 6.8 µM
- EC50 [6]: ≥ 10.8 µM
- EC50 [7]: > 50 µM
- EC50 [8]: 3 µM
- CC50 [9]: > 50 µM
- EC50 [10]: ≥ 23.5 µM
- IC50 [11]: 150 µM
- EC50 [12]: 40 µM

SMILES: COC(=O)[C@H](C)NP(=O)(OCC(CO)CCn1cnc2c(OC)nc(N)nc21)Oc1cccc2ccccc12 (some centres not stated)
- MCC [1]: 50 to 100 µM
- EC50 [2]: > 100 µM
- EC50 [3]: > 100 µM
- CC50 [4]: 15 µM
- EC50 [5]: 14 µM
- EC50 [6]: 25 µM
- EC50 [7]: 32 µM
- EC50 [8]: > 100 µM
- CC50 [9]: 37 µM
- EC50 [10]: 13 µM
- IC50 [11]: 10 µM
- EC50 [12]: 16 µM

SMILES: COc1nc(N)nc2c1ncn2CCC(CO)COP(=O)(N[C@@H](C)C(=O)OCc1ccccc1)Oc1ccccc1 (some centres not stated)
- MCC [1]: 50 to 100 µM
- EC50 [2]: 39 µM
- EC50 [3]: 39 µM
- CC50 [4]: 32 µM
- selectivity ratio [15]: 2.1
- EC50 [5]: 7.9 µM
- EC50 [6]: 22.2 µM
- EC50 [7]: 31.6 µM
- EC50 [8]: 29 µM
- CC50 [9]: ≥ 83 µM
- EC50 [10]: 17.1 µM
- EC50 [16]: 0.9 µM
- IC50 [11]: 23 µM
- EC50 [12]: 1.1 µM

SMILES: COc1nc(N)nc2c1ncn2CCC(CO)CO
- MCC [1]: 50 to 100 µM
- EC50 [2]: > 100 µM
- EC50 [3]: > 100 µM
- CC50 [4]: 246 µM
- EC50 [5]: > 50 µM
- EC50 [6]: > 50 µM
- EC50 [7]: > 50 µM
- EC50 [8]: > 100 µM
- CC50 [9]: > 100 µM
- EC50 [10]: 22.8 µM
- EC50 [16]: > 30 µM
- IC50 [11]: > 150 µM
- EC50 [12]: > 150 µM

SMILES: Nc1nc(O)c2ncn(COC(CO)CO)c2n1 [GANCICLOVIR]
- MCC [1]: 100 to 350 µM
- CC50 at 72 h [17]: > 100 µM
- EC50 [8]: 0.04 µM
- CC50 [9]: 273 µM
- EC50 [16]: 5 µM
- IC50 [11]: > 50 µM
- EC50 [12]: > 50 µM

SMILES: Nc1nc2c(ncn2CCC(CO)CO)c(=O)[nH]1 [PENCICLOVIR]
- MCC [1]: > 100 µM
- EC50 [2]: 4 µM
- EC50 [5]: > 50 µM
- EC50 [6]: 10.2 µM
- EC50 [7]: > 50 µM
- CC50 [9]: > 100 µM
- EC50 [16]: 11 µM
- IC50 [11]: > 150 µM
- EC50 [12]: > 150 µM
